Data on three compounds can be found in ChEMBL document CHEMBL3272284, “Drugs derived from cannabinoids. 6. Synthesis of cyclic analogues of dimethylheptylpyran” (1976).

The source made the active and inactive calls. The rule behind the calls is not given here.

The test system of assay [1] is Rattus norvegicus. In words: Antihypertensive activity in rat assessed as reduction of blood pressure at 0.1 mg/kg, po. The assay is classed as functional. Details: scale not given: the % may be the effect or the level left. An outline of the steps: (§1)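 Cardiovascular screen in hypertensive rats. Compounds were given orally and blood pressure was measured after dosing, with readings taken at 3 h and over 24 h. Activity is expressed as percent decrease in blood pressure.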

Assay [2] concerns Rattus norvegicus. Description: Antihypertensive activity in rat assessed as reduction of blood pressure at 10 mg/kg, po after 24 hrs. The assay is classed as functional. Details: scale not given: the % may be the effect or the level left. In outline: as §1
The test system of assay [3] is Rattus norvegicus. Description: Antihypertensive activity in rat assessed as reduction of blood pressure at 10 mg/kg, po after 3 hrs. The assay is classed as functional. More on the design: scale not given: the % may be the effect or the level left. An outline of the steps:
as §1

Assay [4] deals with Mus musculus. In words: […] activity in mouse assessed as protection against audiogenic seizure up to 30 mg/kg, po. The assay is classed as functional, organism-based. More on the design: dose 30 mg/kg.
Assay [5] has as its system Mus musculus. Description: Central nervous system activity in mouse assessed as fighting at 10 mg/kg, po. The assay is classed as functional, organism-based. Details: dose 10 mg/kg.
For assay [6], the system named is Rattus norvegicus. Description: Antidepressant activity in rat assessed as motor activity at 5 mg/kg, po. The assay is classed as functional, organism-based. Details: dose 5 mg/kg.
The subject of assay [7] is Rattus norvegicus. In words: Antihypertensive activity in po dosed rat assessed as reduction of blood pressure. The assay is classed as functional, organism-based. In outline: as §1

In the case of `CCCCCC(C)C(C)c1cc(O)c2c(c1)OC(C)(C)C1=C2CC(C)CC1` (stereo not given), the Activity in assay [1] was 8%; in assay [2] it was 38%.
Regarding `CCCCCC1Cc2c(cc(O)c3c2OC(C)(C)C2=C3CC(C)CC2)C1C` (stereo not given), the Activity in assay [3] was found to be 6%. Besides, the outcome in assay [4], in assay [5] and in assay [6] was inactive.
Take `CCCCCC1Cc2c(cc3c(c2O)C2=C(CCC(C)C2)C(C)(C)O3)C1C` (stereo not given): the outcome in assay [4], in assay [7], in assay [5] and in assay [6] was inactive.
